Test results taken from ChEMBL document CHEMBL1127514, “Retinobenzoic acids. 6. Retinoid antagonists with a heterocyclic ring” (1994).
Activity calls are given as the source filed them. The rule behind the calls is not given here.

Tests used:
HL-60 [1] = experiment: The ability to induce differentiation of human promyelocytic leukemia cell line HL-60 to mature granulocytes was determined by nitro blue tetrazolium (NBT) reduction assay; Inactive; assay type: functional, cell-based
How it was run: (§1)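 HL-60 cells grown in RPMI1640 with 5% FCS and antibiotics were seeded at about 8×10^4 cells/mL. Compounds were added from 2 mM ethanol stocks (final ethanol below 0.5%; ethanol-only controls) and cells incubated 4 days. Percent differentiated cells was scored by NBT reduction (0.2% NBT plus TPA 200 ng/mL, 20 min, 37 °C; formazan-positive cells counted, minimum 200 cells). Assays were run at least twice, and ED50 was obtained by the van der Waerden method.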

HL-60 [2] = experiment: The ability to induce differentiation of human promyelocytic leukemia cell line HL-60 to mature granulocytes was determined by nitro blue tetrazolium (NBT) reduction assay; assay type: functional; details: read-out: ED50 (the source's name); how it was run: as §1
HL-60 [3] = experiment: The ability to induce differentiation of human promyelocytic leukemia cell line HL-60 to mature granulocytes relative to retinoic acid was determined by nitro blue tetrazolium (NBT) reduction assay; assay type: functional
How it was run: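 HL-60 cells in RPMI1640 with 5% FCS, 37 °C, 5% CO2, seeded at about 8×10^4 cells/mL. Compounds were added from 2 mM ethanol stocks (final ethanol below 0.5%) and cells incubated 4 days. NBT reduction (0.2% NBT, TPA 200 ng/mL, 20 min, 37 °C) was scored on ≥200 cells. ED50 was calculated by van der Waerden; the value is the retinoic acid ED50 divided by the compound ED50 from concurrent runs, ×100.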

EC50 (HL-60 [2]) [nM]	SMILES	ED50 (HL-60 [1])	Relative activity (HL-60 [3])
530	CN1C(=O)CC(c2ccc(C(=O)O)cc2)=Nc2cc3c(cc21)C(C)(C)CCC3(C)C	–	0.43
3.4	Cn1c(-c2ccc(C(=O)O)cc2)nc2cc3c(cc21)C(C)(C)CCC3(C)C	–	65
320	CC1(C)CCC(C)(C)c2cc3[nH]c(-c4ccc(C(=O)O)cc4)nc3cc21	–	0.7
46	CCn1c(-c2ccc(C(=O)O)cc2)nc2cc3c(cc21)C(C)(C)CCC3(C)C	–	4.9

More lines, now with the values behind:

SMILES	EC50 (HL-60 [2]) [nM]	ED50 (HL-60 [1])	Relative activity (HL-60 [3])
CC1(C)CCC(C)(C)c2cc3c(cc21)nc(-c1ccc(C(=O)O)cc1)n3Cc1ccccc1	–	inactive	–
CC1(C)CCC(C)(C)c2cc3c(cc21)nc(-c1ccc(C(=O)O)cc1)n3-c1ccccc1	–	inactive	–
CC(C)n1c(-c2ccc(C(=O)O)cc2)nc2cc3c(cc21)C(C)(C)CCC3(C)C	> 10000	–	< 0.01
CN1c2cc3c(cc2N=C(c2ccc(C(=O)O)cc2)c2ccccc21)C(C)(C)CCC3(C)C	–	inactive	–
CC1(C)CCC(C)(C)c2cc3c(cc21)Nc1ccccc1C(c1ccc(C(=O)O)cc1)N3 (stereo unspecified)	> 10000	–	< 0.01
CC1=C(/C=C/C(C)=C/C=C/C(C)=C/C(=O)O)C(C)(C)CCC1 [TRETINOIN]	2.4	–	100
CC1(C)CCC(C)(C)c2cc(NC(=O)c3ccc(C(=O)O)cc3)ccc21 [TAMIBAROTENE]	0.79	–	350
CC1(C)CCC(C)(C)c2cc3c(cc21)N=C(c1ccc(C(=O)O)cc1)CC(=O)N3	–	inactive	–
CC1(C)CCC(C)(C)c2cc3c(cc21)NC(=O)CN(c1ccc(C(=O)O)cc1)C3=O	–	inactive	–
